What was measured:
Assay type in all cases: protein-complex assay
[1] = biological target: T1, Integrin alpha-IIb/beta-3 (Homo sapiens, UniProt P05106+P08514); assay: Binding affinity for soluble GPIIb/IIIa captured on fibrinogen coated microtiter plate
How it was run: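 Solid-phase ELISA measuring binding of soluble GPIIbIIIa to fibrinogen coated on a microtiter plate. Values are the average of at least 3 determinations.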

[2] = biological target: T1, Integrin alpha-IIb/beta-3; assay: Binding affinity for soluble GPIIb/IIIa captured on fibrinogen coated microtiter plate; 3:1 mixture enriched in the faster eluting diastereoisomer
How it was run: (§1)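 Solid-phase ELISA measuring binding of soluble GPIIbIIIa to plate-coated fibrinogen. Tested as a diastereoisomer-enriched mixture, single determination (n = 1).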

[3] = biological target: T1, Integrin alpha-IIb/beta-3; assay: Binding affinity for soluble GPIIb/IIIa captured on fibrinogen coated microtiter plate; 1:3 mixture enriched in the slower eluting diastereoisomer; how it was run: as §1

T1 sequence (P05106 27-788 limits assumed): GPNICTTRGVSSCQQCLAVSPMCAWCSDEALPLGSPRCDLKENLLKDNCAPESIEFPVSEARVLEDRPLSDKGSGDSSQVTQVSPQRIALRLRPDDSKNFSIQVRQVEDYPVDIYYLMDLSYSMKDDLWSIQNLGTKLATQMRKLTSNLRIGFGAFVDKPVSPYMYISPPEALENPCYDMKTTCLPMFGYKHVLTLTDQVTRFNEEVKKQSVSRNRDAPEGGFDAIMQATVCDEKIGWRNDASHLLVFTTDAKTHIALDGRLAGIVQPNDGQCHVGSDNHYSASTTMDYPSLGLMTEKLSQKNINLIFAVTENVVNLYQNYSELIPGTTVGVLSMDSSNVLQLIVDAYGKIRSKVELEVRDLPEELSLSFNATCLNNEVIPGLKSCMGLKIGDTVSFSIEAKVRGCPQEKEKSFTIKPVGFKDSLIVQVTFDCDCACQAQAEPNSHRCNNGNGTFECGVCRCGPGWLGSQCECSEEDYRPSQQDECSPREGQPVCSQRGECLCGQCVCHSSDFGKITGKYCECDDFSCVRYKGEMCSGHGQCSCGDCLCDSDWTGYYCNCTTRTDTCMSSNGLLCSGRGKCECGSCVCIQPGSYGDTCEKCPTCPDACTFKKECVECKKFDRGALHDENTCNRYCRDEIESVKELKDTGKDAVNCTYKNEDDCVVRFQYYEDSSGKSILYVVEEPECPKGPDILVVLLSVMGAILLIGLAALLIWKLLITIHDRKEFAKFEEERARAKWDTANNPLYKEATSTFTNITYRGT
T1 sequence (P08514 32-887 limits assumed): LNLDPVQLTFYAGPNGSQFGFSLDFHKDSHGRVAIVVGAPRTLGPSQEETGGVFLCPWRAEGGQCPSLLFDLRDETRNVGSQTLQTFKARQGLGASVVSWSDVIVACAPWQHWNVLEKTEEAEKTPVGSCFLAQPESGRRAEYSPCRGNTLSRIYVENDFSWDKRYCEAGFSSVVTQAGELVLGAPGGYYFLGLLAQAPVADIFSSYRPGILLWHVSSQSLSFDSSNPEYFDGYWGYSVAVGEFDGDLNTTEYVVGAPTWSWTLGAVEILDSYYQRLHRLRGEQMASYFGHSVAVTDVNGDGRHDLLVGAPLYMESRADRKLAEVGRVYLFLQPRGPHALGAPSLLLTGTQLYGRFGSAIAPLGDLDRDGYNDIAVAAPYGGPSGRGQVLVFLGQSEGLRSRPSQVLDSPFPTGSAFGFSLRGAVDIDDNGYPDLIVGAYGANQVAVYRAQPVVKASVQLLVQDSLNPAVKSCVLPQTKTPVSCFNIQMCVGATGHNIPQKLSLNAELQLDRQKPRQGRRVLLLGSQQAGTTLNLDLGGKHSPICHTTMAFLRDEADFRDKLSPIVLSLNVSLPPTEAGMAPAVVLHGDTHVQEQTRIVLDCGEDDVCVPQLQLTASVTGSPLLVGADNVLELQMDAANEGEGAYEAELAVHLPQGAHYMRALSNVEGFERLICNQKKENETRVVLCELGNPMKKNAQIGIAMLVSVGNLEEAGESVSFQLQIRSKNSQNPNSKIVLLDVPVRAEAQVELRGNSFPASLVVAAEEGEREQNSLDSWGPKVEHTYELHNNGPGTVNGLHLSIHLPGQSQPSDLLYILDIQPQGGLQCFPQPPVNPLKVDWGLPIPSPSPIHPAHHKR
T1 sequence (P08514 891-1039 limits assumed): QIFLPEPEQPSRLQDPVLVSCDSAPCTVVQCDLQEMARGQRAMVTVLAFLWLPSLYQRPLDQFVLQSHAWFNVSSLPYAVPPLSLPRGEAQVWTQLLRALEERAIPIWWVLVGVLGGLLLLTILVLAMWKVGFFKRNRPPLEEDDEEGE

Row | SMILES | IC50 [1] | IC50 [2] | IC50 [3]
1 | CN1C(=O)CN(CCC(=O)O)C(=O)c2cc(C#Cc3ccc(C(=N)N)cc3)ccc21 | 11 nM |  | 
2 | C[C@@H](CC(=O)O)N1CC(=O)N(C)c2c(Cl)cc(C#Cc3ccc(C(=N)N)cc3)cc2C1=O | 7 nM |  | 
3 | C[C@H](CC(=O)O)N1CC(=O)N(C)c2ccc(C#Cc3ccc(C(=N)N)cc3)cc2C1=O | 60 nM |  | 
4 | C[C@@H](CC(=O)O)N1CC(=O)N(C(C)(C)C)c2ccc(C#Cc3ccc(C(=N)N)cc3)cc2C1=O |  | 3 nM | 12 nM
5 | C[C@@H](CC(=O)O)N1CC(=O)N(C)c2ccc(C#Cc3ccc(C(=N)N)cc3)cc2C1=O | 5 nM |  | 
6 | C[C@@H](CC(=O)O)N1CC(=O)N(C(C)(C)C)c2c(Cl)cc(C#Cc3ccc(C(=N)N)cc3)cc2C1=O (stereo in doubt; 9) | 2 nM |  | 
7 | C[C@@H](CC(=O)O)N1CC(=O)N(C(C)(C)C)c2c(Cl)cc(C#Cc3ccc(C(=N)N)cc3)cc2C1=O (stereo in doubt; 10) | 140 nM |  | 
8 | C[C@H](CC(=O)O)N1CC(=O)N(C(C)(C)C)c2c(Cl)cc(C#Cc3ccc(C(=N)N)cc3)cc2C1=O (stereo in doubt; 11) | 18 nM |  | 
9 | C[C@H](CC(=O)O)N1CC(=O)N(C(C)(C)C)c2c(Cl)cc(C#Cc3ccc(C(=N)N)cc3)cc2C1=O (stereo in doubt; 12) | 65 nM |  | 

Source: ChEMBL document CHEMBL1129954, “From peptide to non-peptide. 3. Atropisomeric GPIIbIIIa antagonists containing the 3,4-dihydro-1H-1,4-benzodiazepine-2,5-dione nucleus” (J Med Chem, 1997)
